Compound activity deposited in PubChem by Broad Institute.
Only some compounds are listed: those with a hit (about 2.1% of all), similar ones and a draw of the others.
CAL PDZ FP-1 = blocks peptide binding to the human CAL PDZ domain. AID 602252. purified CAL PDZ, TMR-peptide fluorescence polarization, 1 h. 0.92% of 300,000 active. inhibition, % at 24.9 µM;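 active means mean inhibition of at least 30% with at least half of replicates also reaching 30%; inconclusive means no clear call, values can overlap the other calls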;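 further: 0% = DMSO neutral control and 100% = excess unlabeled competitor peptide PRC23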
SR-BI uptake up = enhances SR-BI lipid uptake from DiI-HDL. activation, % at 12.5 µM. CHO ldlA[mSR-BI] cells, DiI-HDL uptake fluorescence, 3 h; 100 = double the neutral-control signal. 0.096% of 320,000 active;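 active means mean replicate activation of at least 60% and every replicate at or above 60%; inconclusive means mean or all-replicate condition met, but not both; inactive means mean below 60% and not all replicates reaching 60%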;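 further: 0% = median plate neutral-control signal and 100% = twice that signal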
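Material – SR-BI-overexpressing, LDLR-lacking CHO cells · Medium – BSA-supplemented, HEPES-buffered Ham's F12, pH 7.4 · Doses – single concentration · Times – compound with DiI-HDL co-incubation, 3 h at 37 °C · Measured by – bottom-read fluorescence, 550/595 nm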
CAL PDZ FP-2 = inhibitors of human CAL PDZ peptide binding; Q9HD26; 0.02% of 330,000 active; AID 504414; inhibition, % at 20 µM; purified CAL PDZ, TMR-peptide fluorescence polarization, 1 h;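 active means highest replicate inhibition of at least 40%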;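 further: plate controls were DMSO neutral control wells for no effect and unlabeled competitor peptide control wells for full effect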
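Assay system – tagged CAL PDZ protein CerCALP, purified · Timing – 1 h at RT · Compound – single point, 20 µM · Measured by – fluorescence polarization from S- and P-plane intensities, G-factor corrected · Evaluation – inhibition from polarization loss · Probe or stimulus – TMR reporter peptide T*-PRC34 · Buffer or medium – pH 7.4 phosphate-saline buffer, reducing agent, detergent, IgG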
SR-BI HDL uptake = blocks mouse SR-BI lipid uptake from DiI-HDL | ldlA[mSR-BI] CHO cells, DiI-HDL uptake fluorescence, 3 h | inhibition, % at 12.5 µM | 0.96% of 320,000 active | AID 488896;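 active means mean replicate inhibition of at least 70% and a set share of replicates each scoring 70 or more; inconclusive means meets just one of the two criteria; inactive means fails both criteria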;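 further: 0% = median of neutral control wells and 100% = median of positive control wells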
Target sequence (Q61009 whole entry, looked up): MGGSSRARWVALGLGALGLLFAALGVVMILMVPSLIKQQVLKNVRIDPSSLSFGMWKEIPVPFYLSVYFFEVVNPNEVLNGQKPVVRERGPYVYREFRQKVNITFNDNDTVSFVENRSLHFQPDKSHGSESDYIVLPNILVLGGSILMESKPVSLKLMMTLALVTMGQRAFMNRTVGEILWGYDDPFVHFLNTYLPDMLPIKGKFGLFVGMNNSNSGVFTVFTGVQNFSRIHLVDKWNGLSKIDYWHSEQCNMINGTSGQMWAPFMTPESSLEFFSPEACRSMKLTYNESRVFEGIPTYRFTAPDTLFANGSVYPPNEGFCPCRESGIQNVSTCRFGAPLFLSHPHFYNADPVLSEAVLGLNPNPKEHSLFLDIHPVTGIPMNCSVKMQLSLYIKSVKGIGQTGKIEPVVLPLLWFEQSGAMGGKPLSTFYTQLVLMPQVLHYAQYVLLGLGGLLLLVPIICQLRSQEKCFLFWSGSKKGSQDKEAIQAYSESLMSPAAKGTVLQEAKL
ARNT-TACC3 inh = disruptors of human ARNT/TACC3 interaction. AlphaScreen His-ARNT PAS-B/GST-TACC3 binding, luminescence; TACC3 fragment carries E629A point mutation. inhibition, % at 9.99 µM. 0.66% of 390,000 active. AID 623870;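 active means mean inhibition of replicates at least 50% and at least half of replicates each reaching 50%; inconclusive means half or more replicates reach 50% but mean below 50%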;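 further: 0% = complete ARNT plus TACC3 wells and 100% = ARNT alone without TACC3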
miR-122 sensor = miR-122 inhibition in Huh7 cells | 0.3% of 340,000 active | AID 602342 | Huh7 miR-122 Renilla luciferase sensor, 48 h; neutral wells = 0, positive control = 100 | activation (reporter increase), % at 12.5 µM;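 active means mean replicate activation score at least 90 and every replicate individually at or above 90; inconclusive means only one of the two criteria met; inactive means neither criterion met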;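 further: higher luciferase means less miR-122 activity so hits act as miR-122 inhibitors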
DiI quench = quenches DiI-HDL fluorescence, an SR-BI assay artifact | shares compounds with SR-BI HDL uptake | cell-free DiI-HDL fluorescence quenching, 30 min | AC50, µM (titrated, usually from 35 µM), for the others: at the highest dose activity change, negative = quenching | 20% of 470 active | AID 540326;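 active means quenching, a falling signal, with AC50 below a set limit tied to the top valid dose, actives reach about 32 µM in these data; inconclusive means no clear call, values can overlap the other calls; inactive means rising signal, and the rest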
Active calls of the source: *; i = inactive; ? = inconclusive; . = no result given; [ ] = dose if it differs, or a comment.

SMILES | CAL PDZ FP-1 | SR-BI uptake up | CAL PDZ FP-2 | SR-BI HDL uptake | ARNT-TACC3 inh | miR-122 sensor | others
CCCCCn1c(=O)c(C(=O)NCCc2ccccc2)c(O)c2ccccc21 | 10.8 | -74.9 | -0.6 | 74.9* | 3.4 | .
CC=Cc1ccc2n(c1=O)C[C@@H]1[C@@H](CO)[C@H](C(=O)OC)[C@H]2N1S(=O)(=O)c1ccccc1C (mixture of isomers) | . | . | . | . | -14.0 | -2.3[16.7 µM]
Cc1ccc(C2=NCC(=O)N(CC(=O)N3CCCCC3)c3sc(C)c(C)c32)cc1 | -1.4 | -87.9 | -2.5 | 87.9* | 9.9 | -2.8
CN(CC=CCN(C)P(=S)(N1CC1)N1CC1)P(=S)(N1CC1)N1CC1 | 33.6* | 1.8 | -1.0 | -1.8 | 10.4 | 0.9
N#Cc1cccc(-c2ccc([C@H]3[C@H](CO)N4CCCCN(C(=O)Cc5cccnc5)C[C@@H]34)cc2)c1 | . | . | . | . | -7.1 | -5.5[16.7 µM]
O=C(Cc1ccccc1)N1CCCCN2[C@H](C1)[C@@H](c1ccc(C#Cc3ccccc3)cc1)[C@@H]2CO | . | . | . | . | . | -18.4[16.7 µM]
CC[n+]1c(/C=C/C=C/c2ccc(N(C)C)cc2)sc2ccccc21 | . | -94.1 | 1.0 | 94.1* | 48.4* | -3.6
O=c1cccc2n1CC1CC2CN(S(=O)(=O)c2cc(Cl)ccc2Cl)C1 (stereo not drawn) | -8.0 | 15.6 | 0.5 | -15.6 | -9.3 | -3.1 | DiI quench=-3.1%
Cc1cccc(N2C(=O)NC(=O)/C(=C/c3ccc(N4CCOCC4)cc3)C2=O)c1 | 6.3 | 16.0 | -0.4 | -16.1 | . | .
COCC(=O)N1[C@@H]2c3ccc(C4=CCCC4)c(=O)n3C[C@H]1[C@H](CO)[C@H]2C(=O)OC | . | . | . | . | -6.2 | 5.7[16.7 µM]
CCCN1[C@@H]2Cn3c(ccc(-c4cccc(C(=O)N(C)C)c4)c3=O)[C@H]1[C@@H](C(=O)OC)[C@@H]2CO | . | . | . | . | -0.6 | .
CCCCCn1c(=O)c(C(=O)Nc2ccccc2Cl)c(O)c2ccccc21 | -6.2 | -92.8 | -1.3 | 92.8* | 5.2 | 6.5
C[C@@H]1O[C@@H](O[C@H]2C[C@@H](O)[C@]3(CO)[C@H]4[C@H](O)C[C@]5(C)[C@@H](C6COC(=O)C6)CC[C@]5(O)[C@@H]4CC[C@]3(O)C2)[C@H](O)[C@H](O)[C@H]1O (stereo partly drawn) | -2.0 | 4.3 | -0.5 | -4.3 | 0.9 | 113.6*
Cc1ccc(NC(=O)CN2C(=O)CN=C(c3ccccc3)c3cc(Cl)ccc32)cc1 | . | -32.9 | -0.9 | 32.9 | 1.8 | 3.8
OC1(c2ccc(F)cc2)CCNC1 (stereo not drawn) | -4.1 | 34.2 | -0.4 | -34.2 | -5.7 | -5.7
COc1cc2c(cc1OC)-c1c(OC)c(OC)cc3c1C(C2)N(C)CC3 (stereo not drawn) | -1.9 | -76.5 | 0.0 | 76.5* | 32.4 | -10.6
COC(=O)[C@H]1[C@H](CO)[C@H]2Cn3c(cccc3=O)[C@@H]1N2C(=O)C1CCC1 | . | . | . | . | 2.9 | 0.3[16.7 µM]
COC(=O)C1=C(c2ccc(OC)c(OC)c2)C[C@@H]2CC[C@H]1N2C(=O)N1CCC(C)CC1 | 40.9* | 0.7 | -3.7 | -0.7 | 1.2 | -0.6
CCCNC(=O)[C@H]1[C@H](CO)[C@H]2Cn3c(cccc3=O)[C@H]2N1C | . | . | . | . | -1.5 | .
Cc1cccc(N2C(=O)NC(=O)/C(=C\c3ccc(N4CCOCC4)cc3)C2=O)c1 | 56.0* | 22.9 | -0.8 | -22.9 | -5.3 | .
CCCCn1c(=O)c(C(=O)Nc2ccccc2C)c(O)c2ccccc21 | 1.6 | -50.1 | -1.1 | 50.1 | 2.8 | -0.6
COc1cc2c(cc1OC)-c1c3c(cc4c1[C@@H](C2)N(C)CC4)OCO3 | -0.2 | -15.1 | 1.2 | 15.1 | 35.3* | -8.6
CN(C)c1ccc(NC(=O)CN2C(=O)CN=C(c3ccccc3)c3ccccc32)cc1 | -3.8 | -82.7 | -0.9 | 82.7* | -19.7 | -3.8
COc1ccc(C#Cc2ccc([C@H]3[C@H](CO)N4CCCCN(C(=O)Cc5cccnc5)C[C@@H]34)cc2)cc1 | . | . | . | . | 25.8 | -13.7[16.7 µM]
Cc1ccc(C(=O)Nc2ccc(Cl)cc2C(=O)c2ccccc2)cc1 | . | -55.7 | -3.8 | 55.7 | 4.5 | 114.5*
SMILES | CAL PDZ FP-1 | SR-BI uptake up | CAL PDZ FP-2 | SR-BI HDL uptake | ARNT-TACC3 inh | miR-122 sensor | others
COc1cccc(CNCCc2ccc(F)cc2)c1 | 77.1* | 29.0 | 0.5 | -29.0 | -2.8 | 5.6
N#Cc1ccc(Nc2nc(-c3ccc(O)cc3O)cs2)cc1C(F)(F)F | 3.1 | -102.7 | -0.6 | 102.7* | 4.3 | . | DiI quench=4.34µM*
CC=Cc1ccc2n(c1=O)C[C@@H]1[C@@H](CO)[C@H](C(=O)OC)[C@H]2N1C(=O)CC (mixture of isomers) | . | . | . | . | -8.8 | .
CC(=NCc1cccnc1)c1c(O)n(-c2ccccc2)c(=O)[nH]c1=O | . | 13.9 | -2.1 | -13.9 | -27.2 | 1.6
COC(=O)[C@H]1[C@H](CO)[C@H]2Cn3c(ccc(-c4ccccc4F)c3=O)[C@@H]1N2CC1CCCC1 | . | . | . | . | -0.9 | .
CCC(=O)N1[C@@H]2c3ccc(-c4cccc(F)c4)c(=O)n3C[C@H]1[C@H](CO)[C@H]2C(=O)OC | . | . | . | . | 2.6 | -0.3[16.7 µM]
CC(=NCc1cccnc1)c1c(O)n(-c2ccc(Cl)cc2)c(=O)[nH]c1=O | 45.5* | 5.7 | -0.3 | -5.7 | 1.1 | .
COc1ccc(CC2C(=O)NC(=O)NC2=O)c(OC)c1 | -2.2 | -2.1 | -3.2 | 2.1 | -4.3 | 0.1
CCOC(=O)[C@@H]1[C@@H]2NC(=S)N[C@@]1(C)Oc1ccccc12 | . | . | . | . | 22.7 | .
CC1OC(OC2CC(O)C3(CO)C4C(O)CC5(C)C(C6=CC(=O)OC6)CCC5(O)C4CCC3(O)C2)C(O)C(O)C1O (stereo not drawn) | 0.4 | 3.1 | -1.1 | -3.1 | 32.1 | -17.2
COc1ccc(C#Cc2ccc([C@H]3[C@@H](CO)N4CCCCN(C(=O)Cc5cccnc5)C[C@@H]34)cc2)cc1 | . | . | . | . | 15.3 | -5.9[16.7 µM]
N#CCCn1cc(C(=O)NCc2ccccc2)c(-c2ccc3c(c2)OCCO3)n1 | 46.8* | -12.0 | 4.4 | 12.0 | -1.3 | 34.7
CNC1(c2ccc(F)cc2)CCCCC1 | -3.7 | -71.6 | -0.4 | ? | -9.9 | . | DiI quench=-3.2%
CCCn1c(C)c(C(=O)c2cccc3ccccc23)c2ccccc21 | 2.2 | -82.3 | 1.0 | 82.3* | -0.7 | 15.2
COc1cc2c(cc1O)C[C@H]1NCCc3cc4c(c-2c31)OCO4 | 0.9 | 12.5 | -0.9 | -12.5 | 52.0* | -6.7
C[CH2][Hg][S]c1ccccc1C(=O)O | 9.6 | -106.3 | 0.0 | 106.3* | i | -24.0
